A selection: hits, their analogues and other compounds. The true share with any hit is near 2.4%.
CSN inh: blocks human CSN-mediated cullin deneddylation. 360,000 tested, 0.38% active. inhibition, % at 12.5 µM. Purified CSN, SCF-Nedd8-OG deneddylation, fluorescence polarization. AID 651999;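 active = pattern-corrected inhibition above about 35%, with an unprinted fluorescence ratio check between 0.5 and 1.5, limit read from the data, passing the limit was not always enough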;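 also: 0% = enzyme with substrate and 100% = substrate without enzyme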
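Material: human Csn5 produced in HEK293T cells; Input: enzyme 0.24 nM; Reagent: SCFSkp2-Nedd8OG substrate at 10 nM final; Dosing: 12.5 µM compound; Incubation: 90 min reaction at room temperature; Detection: fluorescence polarization of the substrate; Evaluation: % inhibition of substrate cleavage by Csn5; Control set: substrate-only high control, full reaction low control.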
Rin1-Abl PPI inh: human Rin1-Abl interaction inhibition. P00519+Q13671. TR-FRET Rin1/Abl binding, biochemical. inhibition, % at 7.35 µM. 360,000 tested, 0.4% active. AID 588664; in the data active = inhibition above about 5%, passing the limit was not always enough
TPT1 inh: inhibitors of Candida albicans tRNA 2'-phosphotransferase TPT1; 300,000 tested, 0.81% active; inhibition, % at 5 µM; recombinant caTPT1, FP RNA substrate dephosphorylation;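 active = inhibition above the mean of all tested compounds plus 3 SD, set per screening campaign, cut at about 24% in these data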;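 also: plate controls were DMSO alone for no effect and ferristatin control at 100 nM for full effect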
Neddylation inh: blocks human cullin neddylation | TR-FRET cullin neddylation, biochemical | inhibition, % at 25 µM | 360,000 tested, 0.58% active; in the data active = inhibition above about 36%
Target sequence (P61081 whole entry, looked up): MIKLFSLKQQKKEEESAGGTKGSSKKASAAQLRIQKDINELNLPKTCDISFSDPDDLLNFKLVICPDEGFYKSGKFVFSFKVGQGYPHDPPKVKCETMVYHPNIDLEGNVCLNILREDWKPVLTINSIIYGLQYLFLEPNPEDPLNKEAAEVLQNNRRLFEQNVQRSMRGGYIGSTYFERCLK
Target sequence (Q13564 whole entry, looked up): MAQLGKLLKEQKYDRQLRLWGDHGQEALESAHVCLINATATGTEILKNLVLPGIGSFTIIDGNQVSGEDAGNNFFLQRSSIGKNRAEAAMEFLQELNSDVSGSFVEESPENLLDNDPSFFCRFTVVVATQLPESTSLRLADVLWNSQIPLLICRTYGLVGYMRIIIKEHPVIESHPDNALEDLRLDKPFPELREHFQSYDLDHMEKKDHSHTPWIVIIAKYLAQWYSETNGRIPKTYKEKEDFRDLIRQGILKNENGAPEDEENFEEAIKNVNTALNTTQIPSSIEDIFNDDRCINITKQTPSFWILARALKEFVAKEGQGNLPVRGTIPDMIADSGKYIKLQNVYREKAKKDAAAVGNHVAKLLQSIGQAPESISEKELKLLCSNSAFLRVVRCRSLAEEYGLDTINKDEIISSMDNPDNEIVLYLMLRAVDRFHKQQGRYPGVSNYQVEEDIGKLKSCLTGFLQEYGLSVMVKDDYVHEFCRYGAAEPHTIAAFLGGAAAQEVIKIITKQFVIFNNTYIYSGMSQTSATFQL
HNF4A DNA FP: change in binding of human HNF4 alpha to DNA; P41235; 360,000 tested, 0.3% active; activity change, % at 10 µM; HNF4a-FITC DNA binding, fluorescence polarization, 1 h; AID 1224865; in the data active = activity change above about 30%, passing the limit was not always enough
Rpn11 inh: Rpn11 (human) deubiquitinase inhibition | 360,000 tested, 0.59% active | human 26S proteasome, Ub4-pepOG fluorescence polarization; 20S core pre-blocked with epoxomicin | inhibition, % at 20 µM | AID 588493 | O00487;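 active = inhibition at 20 µM, scaled to each plate's controls, above about 33%, limit read from the data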
Neddyl inh conf: confirmation of human cullin neddylation inhibitors. shares compounds with Neddylation inh. TR-FRET cullin neddylation biochemical assay. calls only at 25 µM. 1,800 tested, 13% active. AID 652217; in the data active = inhibition above about 40%;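 also: neddylation substrate is the cullin 1 ring ligase complex with SKP2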
Numbers without * were called inactive; i = inactive; . = no result given; + = active, no number.

SMILES	CSN inh	Rin1-Abl PPI inh	TPT1 inh	Neddylation inh	HNF4A DNA FP	Rpn11 inh	Neddyl inh conf
COc1cccc(/C=C/C(=O)OCC(=O)c2ccc[nH]2)c1	3	-6	.	40*	-3	-2	i
COc1ccccc1C=C1SC(=S)NC1=O	6	5	.	-7	6	5	.
CCCCC(=O)N(C)c1c(C)nc2ccc(C(=O)N3CCN(C(=O)c4ccco4)CC3)cn12	-5	3	.	1	0	2	.
CCOCCCn1c(C)nc2c(c1=O)c1nc3ccccc3nc1n2-c1ccc(C)cc1	1	-3	0	49*	-5	5	i
CCCCn1nc(C(=O)Oc2ccc3c(C)cc(=O)oc3c2)c2ccccc2c1=O	4	2	-5	.	1	3	.
CCN(CC)C(=O)c1sc2nc(-c3cccs3)cc(-c3ccc(Cl)cc3)c2c1N	2	-4	24	-47	10	37*	.
CC(=O)Oc1ccc(-c2ccc(C(=O)OCC(=O)N(C)CC(=O)Nc3ccccc3Cl)cc2)cc1	0	0	-4	56*	-1	4	i
CCn1nc(NC(=O)c2cccnc2)c2cc3ccccc3nc21	-7	-1	-6	41*	0	4	i
Cc1sc2ncn(CC(=O)NCCCC(=O)N3CCCCC3)c(=O)c2c1C	7	1	-1	2	1	1	.
O=C(COC(=O)c1ccccc1)Nc1cc(S(=O)(=O)N2CCCCCC2)ccc1Cl	-1	0	.	10	-3	3	.
CC(=O)Nc1ccc(S(=O)(=O)NNc2cccc(C)c2)cc1	-5	1	-5	2	0	-4	.
CCOC(=O)c1cnn(CCOC(=O)c2ccccc2)c1NC(=O)c1ccccc1	-1	6	9	-2	-2	1	.
O=S(=O)(c1ccc(Cl)cc1)N1CCN(c2ccc(N3CCOCC3)nn2)CC1	-2	1	0	43*	2	2	i
CN1Cc2c(N3CCOCC3)nc3sc(C(=O)c4ccc(Br)cc4)c(N)c3c2CC1(C)C	-1	-3	0	41*	6	2	.
COc1ccc(CCNC(=O)CCc2nnc(Cc3ccc4c(c3)OCO4)o2)c(OC)c1	-1	1	-1	-6	1	0	.
CCCCN(CCCC)C1=Nc2ccccc2N/C1=C(/C#N)C(=O)OCC	-1	-1	3	40*	3	14	i
CCOC(=O)/C=c1\s/c(=C\c2ccc(C(=O)OC)cc2)c(=O)n1CC(=O)Nc1ccccc1	11	1	8	40*	8	15	i
Cc1cc(/C=C2/SC(=O)NC2=O)c(C)n1-c1ccc(N2CCOCC2)cc1	-6	-4	-5	-5	0	-5	.
COc1ccccc1C=NNC(=O)C(=O)NN=Cc1ccccc1OC	-2	0	.	40*	-5	-6	i
COC(=O)c1cc2c(ccn2-c2ccc(F)cc2)n1CC(=O)OC(C)C	5	1	-1	43*	4	-6	i
CCC1(C)Cc2c(sc(NC(=S)NC(=O)c3ccccc3)c2C#N)CO1 (stereo not drawn)	2	-4	0	-11	-3	-6	.
O=C(NCC(=O)N1CCN(c2ccccc2O)CC1)c1cccs1	-1	0	-2	7	2	-2	.
COc1ccc(-c2csc(NC(=O)c3cc(=O)c4ccccc4o3)n2)cc1OC	-1	3	0	-11	3	-3	.
Cc1cc(=O)oc2cc(OCC(=O)Nc3ccccc3C(=O)O)ccc12	-1	3	0	6	1	-1	.
CCN(CC)C(=O)CSc1ncccc1-c1nc2ccccc2[nH]1	-4	3	-4	43*	11	12	i
SMILES	CSN inh	Rin1-Abl PPI inh	TPT1 inh	Neddylation inh	HNF4A DNA FP	Rpn11 inh	Neddyl inh conf
Nc1nnc(-c2cc3ccccc3oc2=O)s1	3	-9	-2	47*	2	-2	+
C/C(=N\NC(=O)c1ccc(N2CCCC2=O)cc1)c1ccc(O)cc1O	-6	1	1	63*	0	-4	i
COc1cc(-c2nnc(CSc3nnc(Nc4ccc(C(C)C)cc4)s3)o2)cc(OC)c1OC	1	1	-1	43*	4	10	i
CCOC(=O)c1[nH]c(=O)[nH]c1CSc1nc(C)cc(C)n1	-3	4	0	1	5	3	.
Cc1ccc(-c2[nH]c3ccccc3c2SCCN)cc1	-3	-3	1	46*	1	5	i
COc1ccc(/C(C)=N\Nc2nc(-c3ccccc3)cc(=O)[nH]2)cc1	-4	-1	0	46*	-1	5	i
CCN(CC)c1ccc(NC(=O)Nc2cccc3ccccc23)cc1	4	1	-3	44*	-23	-2	i
Cc1ccc(Nc2nc3ccccc3c(=O)s2)cc1C	-10	0	0	0	1	0	.
Cc1ccc(NC(=O)COC(=O)C(CC(C)C)N2C(=O)C3CC=CCC3C2=O)c(C)c1 (stereo not drawn)	-9	2	-4	14	-1	0	.
Cc1ccc(CN2CCN(Cc3cn[nH]c3C3CCCCC3)CC2CCO)cc1 (stereo not drawn)	-3	0	3	1	2	1	.
COc1ccc2c(c1)CCC1C2=NN(/C(C)=C\C(C)=O)C1c1ccc(F)cc1 (stereo not drawn)	30	0	13	15	53*	51*	.
O=c1[nH]c2ccccc2c2cn(-c3ccccc3)nc12	-4	-1	-3	42*	4	-6	i
CCOC(=O)C(Cc1ccccc1)NC(=O)Cn1nnc(-c2ccccc2)n1 (stereo not drawn)	-4	-4	1	6	39*	5	.
Fc1cc2[nH]c(=S)[nH]c2cc1Cl	1	-1	-2	38*	0	2	i
O=c1oc2ccccc2cc1-c1nnc(NCc2ccco2)s1	1	1	10	50*	-1	-1	i
COc1cc(NC(=O)CNc2cccc(S(=O)(=O)N3CCOCC3)c2)cc(OC)c1	3	3	.	6	-1	-3	.
O=S1(=O)N=C(N(CCO)/N=C/c2ccc(Cl)cc2)c2ccccc21	-1	-2	-2	47*	-2	0	.
COc1ccc(-n2c(SCC(=O)Nc3ccc([N+](=O)[O-])cc3OC)nc3ccccc32)cc1	-2	-3	-2	0	-1	-1	.
CC(=O)Nc1ccc(NC(=O)CSc2ccc3nnc(CCNC(=O)c4ccccc4)n3n2)cc1	1	-3	-1	2	2	1	.
CCOC(=O)C1CCN(Cc2nc3ccc([N+](=O)[O-])cc3c(=O)n2-c2ccc(OC)cc2OC)CC1	0	0	-3	-34	-2	2	.
NS(=O)(=O)c1cccc(NC(=O)CN2CCc3ccccc32)c1	-1	1	-38	6	1	11	.

Screening data: PubChem BioAssay, several laboratories
